This is an account of results in ChEMBL document CHEMBL1137389, “Synthesis and biological properties of novel, uracil-containing histone deacetylase inhibitors” (J Med Chem, 2006).

Test [1] addresses T1, Histone deacetylase HD2 (Zea mays, UniProt Q94F81).
T1 sequence (Q94F81 whole entry): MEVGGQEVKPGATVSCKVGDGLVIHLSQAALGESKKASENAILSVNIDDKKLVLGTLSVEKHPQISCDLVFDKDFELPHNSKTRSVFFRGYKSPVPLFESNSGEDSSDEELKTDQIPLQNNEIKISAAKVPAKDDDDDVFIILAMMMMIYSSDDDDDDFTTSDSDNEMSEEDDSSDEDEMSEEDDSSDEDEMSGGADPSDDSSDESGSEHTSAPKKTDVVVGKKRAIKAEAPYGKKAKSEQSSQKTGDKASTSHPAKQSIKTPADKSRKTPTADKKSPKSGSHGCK
Briefly: Inhibition of maize HD2.

For test [2], the target named is Histone deacetylase HD1B (Zea mays, UniProt Q9ZTP8). Put plainly: Inhibition of maize HD1B.
Test [3] has as its system U-937. Put plainly: Induction of apoptosis in U937 cells at 5 uM by AnnexinV/PI double staining. Format: functional. Summed up:
(§1)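 U937 cells exposed 48 h at 1 or 5 µM; apoptosis read by Annexin V/propidium iodide double staining and FACS.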

Test [4] has as its system U-937. Briefly: Induction of alpha-tubulin acetylation in U937 cells by Western blot analysis. The format is functional, cell-based. The conditions noted are these: Homo sapiens. Summed up:
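Western blot of U937 total protein extracts (25 µg) on 10% polyacrylamide gel, probed for acetylated alpha-tubulin (1:500); total ERKs used as loading control.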
A general note: Immunoblotting shows a protein as a band on a membrane.

The target in test [5] is Histone deacetylase 1 (Homo sapiens) (UniProt Q13547). Briefly: Inhibition of HDAC1 in U937 cell at 5 uM. The conditions noted are these: U-937. Summed up:
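HDAC1 immunoprecipitated overnight at 4 °C from U937 lysates (1000 µg extract, anti-HDAC1; IgG negative control); 10 µL IP incubated overnight at 37 °C with 120 000 CPM [3H]acetyl-histone H4 peptide on streptavidin beads in HDAC buffer ± inhibitor (5 µM); released radioactivity by scintillation counting; quadruplicate.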

The target in test [6] is Histone deacetylase 4 (Homo sapiens) (UniProt P56524). Briefly: Inhibition of HDAC4 in ZR75.1 cell at 5 uM. The conditions noted are these: ZR-75-1. In short, it runs like this:
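HDAC4 immunoprecipitated overnight at 4 °C from ZR-75.1 breast cancer lysates (1000 µg extract, anti-HDAC4; IgG negative control); 10 µL IP incubated overnight at 37 °C with 120 000 CPM [3H]acetyl-histone H4 peptide on streptavidin beads in HDAC buffer ± inhibitor (5 µM); scintillation counting; quadruplicate.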

Test [7] has as its target Histone deacetylase 1 (Mus musculus, UniProt O09106). Put plainly: Inhibition of mouse HDAC1.
Test [8] has as its system U-937. Briefly: Induction of H3 histone acetylation in U937 cells by Western blot analysis at 5 uM. Format: functional, cell-based. The settings on record: Homo sapiens.
The test system of test [9] is U-937. Briefly: Induction of granulocytic differentiation of U937 cells measured as CD11c expression level after 48 hrs at 5 uM. The format is functional, Homo sapiens. In short, it runs like this: (§2)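 Granulocytic differentiation: U937 cells treated 48 h at 1 or 5 µM, stained with PE-conjugated anti-CD11c (PE mouse IgG1 control) 30 min at 4 °C in dark, resuspended in PBS with PI 0.25 µg/mL; FACS, PI-positive cells excluded; percent CD11c-positive PI-negative cells reported.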

The subject of test [10] is U-937. Briefly: Cell cycle arrest in U937 cells by accumulation at G1 phase at 1 uM after 24 hrs. The format is functional, cell-based. The conditions noted are these: Homo sapiens. In short, it runs like this: (§3)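 U937 cells (RPMI, 10% FCS, kept at 200 000 cells/mL) treated 24 h at 1 or 5 µM (DMSO stocks); 2.5 × 10^5 cells resuspended in hypotonic buffer (0.1% Triton X-100, 0.1% sodium citrate, 50 µg/mL PI, RNAse A), 30 min dark; DNA content by flow cytometry; experiments performed three times.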

Test [11] concerns U-937. Briefly: Antiproliferative activity against U937 cells at 5 uM. The settings on record: Homo sapiens. Format: functional, cell-based. In short, it runs like this:
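U937 cells seeded at 200 000 cells/mL in RPMI/10% FCS with vehicle or inhibitor at 5 µM; living cells counted every 24 h by Trypan Blue exclusion; data plotted after three days; triplicate.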

Test [12] has as its system U-937. Put plainly: Cell cycle arrest in U937 cells by accumulation at G1 phase at 5 uM after 24 hrs. Format: functional, cell-based. The settings on record: Homo sapiens. In short, it runs like this: as §3
Test [13] deals with Zea mays. Put plainly: Selectivity for HD1A class II HDAC over HD1B class I HDAC.
Test [14] relates to U-937. Put plainly: Induction of granulocytic differentiation of U937 cells measured as CD11c expression level after 48 hrs at 1 uM. The format is functional, Homo sapiens. Summed up:
as §2

The subject of test [15] is U-937. Briefly: Induction of apoptosis in U937 cells at 1 uM by AnnexinV/PI double satining. Format: functional, Homo sapiens. Summed up: as §1
In test [16] the target is T2, Histone deacetylase HD2 (Zea mays) (UniProt Q94F81).
T2 sequence (whole entry): T1 sequence (Q94F81 whole entry)
Put plainly: Inhibition of maize HD2 at 20.9 uM.

Test [17] concerns the target Histone deacetylase HD1B (Zea mays) (UniProt Q9ZTP8). Put plainly: Inhibition of maize HD1B at 20.9 uM.
The test system of test [18] is Zea mays. Put plainly: Inhibition of maize HD1A at 20.9 uM.
In test [19] the test system is U-937. Put plainly: Cell cycle arrest in U937 cells by accumulation at S/G2/M phase at 5 uM after 24 hrs. The settings on record: Homo sapiens.

Usually IC50 stands for the concentration that inhibits the measured activity by half. As usually defined, the inhibition is the share of the control response that was lost under treatment.

Calls of active or inactive are those of the source. The calls are words filed in the database; no cut-off is given here. Where only a bound is given, the exact number is not on record here.

Histone deacetylase HD1B, sequence (Q9ZTP8 whole entry): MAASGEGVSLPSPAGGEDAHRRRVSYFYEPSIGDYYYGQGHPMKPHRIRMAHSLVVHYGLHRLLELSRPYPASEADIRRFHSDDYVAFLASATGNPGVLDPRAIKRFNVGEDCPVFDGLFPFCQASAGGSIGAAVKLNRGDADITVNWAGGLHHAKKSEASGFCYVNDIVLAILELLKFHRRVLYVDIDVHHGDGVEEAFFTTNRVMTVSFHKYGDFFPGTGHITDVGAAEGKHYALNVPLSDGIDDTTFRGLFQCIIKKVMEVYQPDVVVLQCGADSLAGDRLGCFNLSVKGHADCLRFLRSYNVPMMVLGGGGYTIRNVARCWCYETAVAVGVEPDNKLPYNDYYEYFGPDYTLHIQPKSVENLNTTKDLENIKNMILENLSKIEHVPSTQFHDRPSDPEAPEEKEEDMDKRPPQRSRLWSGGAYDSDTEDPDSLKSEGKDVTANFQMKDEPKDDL
Histone deacetylase 1, sequence (O09106 whole entry): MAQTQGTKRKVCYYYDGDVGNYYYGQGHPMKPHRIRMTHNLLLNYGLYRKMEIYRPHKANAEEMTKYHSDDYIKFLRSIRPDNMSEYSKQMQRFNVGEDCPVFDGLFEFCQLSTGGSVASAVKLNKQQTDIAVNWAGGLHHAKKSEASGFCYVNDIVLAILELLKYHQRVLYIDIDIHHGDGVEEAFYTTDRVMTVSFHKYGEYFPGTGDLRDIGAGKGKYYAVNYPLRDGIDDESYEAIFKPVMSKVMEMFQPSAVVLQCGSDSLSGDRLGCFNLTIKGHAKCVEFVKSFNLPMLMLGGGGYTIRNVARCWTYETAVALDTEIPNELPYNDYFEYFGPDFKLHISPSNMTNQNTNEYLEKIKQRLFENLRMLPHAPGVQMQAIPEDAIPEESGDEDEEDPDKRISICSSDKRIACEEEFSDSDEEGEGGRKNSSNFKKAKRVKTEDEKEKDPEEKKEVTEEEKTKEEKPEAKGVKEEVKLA
Histone deacetylase 4 (Homo sapiens), sequence (P56524 whole entry): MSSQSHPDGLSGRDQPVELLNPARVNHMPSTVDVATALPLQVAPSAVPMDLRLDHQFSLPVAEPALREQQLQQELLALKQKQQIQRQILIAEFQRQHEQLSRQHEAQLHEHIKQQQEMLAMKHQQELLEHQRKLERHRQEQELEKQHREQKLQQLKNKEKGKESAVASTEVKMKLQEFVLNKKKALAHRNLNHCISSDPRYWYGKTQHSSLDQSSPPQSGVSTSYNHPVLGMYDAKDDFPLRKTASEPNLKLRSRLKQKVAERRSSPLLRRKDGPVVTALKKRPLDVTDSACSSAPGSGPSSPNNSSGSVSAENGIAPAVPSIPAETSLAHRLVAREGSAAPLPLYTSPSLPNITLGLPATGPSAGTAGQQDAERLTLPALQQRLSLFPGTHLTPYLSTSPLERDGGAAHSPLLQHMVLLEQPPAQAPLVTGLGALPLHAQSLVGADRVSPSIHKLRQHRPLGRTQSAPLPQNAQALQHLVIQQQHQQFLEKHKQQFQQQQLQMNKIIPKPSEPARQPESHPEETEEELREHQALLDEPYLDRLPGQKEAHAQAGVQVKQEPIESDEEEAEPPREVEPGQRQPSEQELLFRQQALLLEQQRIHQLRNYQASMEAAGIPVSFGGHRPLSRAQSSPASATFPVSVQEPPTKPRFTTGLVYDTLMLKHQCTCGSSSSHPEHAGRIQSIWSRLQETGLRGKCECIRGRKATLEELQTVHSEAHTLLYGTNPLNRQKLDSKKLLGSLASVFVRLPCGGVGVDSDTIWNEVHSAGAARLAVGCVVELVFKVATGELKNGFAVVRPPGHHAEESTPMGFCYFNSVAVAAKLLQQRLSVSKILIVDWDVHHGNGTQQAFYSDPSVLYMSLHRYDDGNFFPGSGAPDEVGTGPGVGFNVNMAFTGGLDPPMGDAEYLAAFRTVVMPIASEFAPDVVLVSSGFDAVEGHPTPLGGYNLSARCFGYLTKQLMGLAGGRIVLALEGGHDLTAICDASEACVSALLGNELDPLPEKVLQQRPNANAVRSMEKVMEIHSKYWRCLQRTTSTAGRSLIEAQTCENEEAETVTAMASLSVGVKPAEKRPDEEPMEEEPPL
Histone deacetylase 1 (Homo sapiens), sequence (Q13547 whole entry): as the sequence (O09106 whole entry) above, with K8R, E399D, D424E counted along it
Histone deacetylase HD1B (Zea mays), sequence (Q9ZTP8 as listed by the source): as the sequence (Q9ZTP8 whole entry) above

On to `O=C(CCCCCCSc1nc(CCc2ccccc2)cc(=O)[nH]1)NO`, for which the IC50 was determined as 0.083 µM in test [1] and 0.062 µM in [2].

`O=C(/C=C/c1ccccc1CSc1nc(O)cc(-c2ccccc2)n1)NO`: the IC50 in [1] was determined as 0.367 µM; in test [2], 0.78 µM.

Consider `O=C(CCCCSc1nc(-c2ccccc2)cc(=O)[nH]1)NO`, for which, in test [3] (Homo sapiens), the outcome was inactive. Also, the result in [4] and in test [8] was Active. The 50% inhibitory concentration (IC50) in test [1] amounted to 0.008 µM; in test [2], 0.01 µM; in [7] it was 0.04 µM. The inhibition worked out at 46% in test [5] and 0% in test [6].

As to `O=C(/C=C/c1cccc(CSc2nc(O)cc(-c3ccccc3)n2)c1)NO`, in [3] (Homo sapiens), the result was inactive. Also, the IC50 is 0.017 µM in test [1], 0.064 µM in test [2] and 0.057 µM in test [7]. This compound also registered an Activity in test [9] of 33%. The result in [10], in test [11], in test [8] and in [12] was Active.

`O=C(CCCCCSc1nc(C2(c3ccccc3)CC2)cc(=O)[nH]1)NO`: the figures for the IC50 in test [1] and in test [2] were 0.062 µM and 0.047 µM, respectively.

Turning to `COC(c1ccccc1)c1cc(O)nc(SCCCCCC(=O)NO)n1` (stereo not drawn), the IC50 in test [1] came out at 0.082 µM; in [2], 0.079 µM.

In the case of `O=C(CCCCCSc1nc(Cc2ccccc2)cc(=O)[nH]1)NO`, the outcome in test [3] (Homo sapiens) was inactive. In addition, in test [9], the Activity came out at 30%. The values for the IC50 in test [2] and in [7] were 0.018 µM and 0.103 µM, respectively.

On to `CC(c1ccccc1)c1cc(=O)[nH]c(SCCCCCC(=O)NO)n1` (stereo not drawn), for which the concentration for half-maximal inhibition (IC50) in test [1] stood at 0.009 µM; in test [2], 0.092 µM; in test [7] it was 0.121 µM.

With `O=C(CCCSc1nc(O)cc(-c2ccccc2)n1)NO`, the IC50 was 0.027 µM in test [1] and 0.031 µM in test [2].

Consider `O=C(CCCCCSc1nc(O)cc(C(c2ccccc2)c2ccccc2)n1)NO`, for which the outcome in test [3] (Homo sapiens) was inactive.

`O=C(/C=C/c1ccccc1CSc1nc(O)cc(Cc2ccccc2)n1)NO`: the IC50 is 0.76 µM in test [1] and 1.06 µM in test [2].

Turning to `O=C(CCCCSc1nc(O)cc(CCc2ccccc2)n1)NO`, the Selectivity ratio in test [13] was greater than 3.

As for `CC(/C=C/C(=O)NO)=C\[C@@H](C)C(=O)c1ccc(N(C)C)cc1` [TRICHOSTATIN], 0.0004 µM corresponded to half-maximal inhibition in test [2] (IC50).

As for `O=C(CCCSc1nc(O)cc(CCc2ccccc2)n1)NO`, the results for the IC50 in test [1] and in test [2] were 0.205 µM and 0.17 µM, respectively.

In the case of `CCC(c1ccccc1)c1cc(=O)[nH]c(SCCCCCC(=O)NO)n1` (stereo not drawn), the half-maximal inhibitory concentration (IC50) in test [1] amounted to 0.032 µM; in test [2] it was 0.031 µM.

For `O=C(CCSc1nc(O)cc(CCc2ccccc2)n1)NO`, the IC50 came to 0.037 µM in [1] and 0.06 µM in [2].

As for `O=C(CCCCCCCSc1nc(O)cc(-c2ccccc2)n1)NO`, the Selectivity ratio in test [13] was greater than 3.

Consider `O=C(/C=C/c1ccc(CSc2nc(O)cc(Cc3ccccc3)n2)cc1)NO`, for which the outcome in test [3] (Homo sapiens) was inactive. Besides, the figures for the half-inhibitory concentration (IC50) in test [1], in test [2] and in [7] were 0.08 µM, 0.073 µM and 0.11 µM, respectively. In addition, the Activity came out at 33% in [9] and 30% in test [14].

In turn, `O=C(/C=C/c1cccc(CSc2nc(O)cc(Cc3ccccc3)n2)c1)NO` gave an Activity in test [15] of 8%. The result in test [3] (Homo sapiens) was inactive. Further, the half-inhibitory concentration (IC50) in [1] was found to be 0.041 µM; in [2], 0.042 µM; in [7], 0.09 µM.

As for `O=C(/C=C/Sc1nc(O)cc(CCc2ccccc2)n1)NO`, the half-maximal inhibitory concentration (IC50) stood at 41 µM in [1] and 96 µM in test [2].

`O=C(/C=C/Sc1nc(O)cc(-c2ccccc2)n1)NO`: the inhibition in [16], in [17] and in test [18] was 0% in each case.

For the compound `O=C(CCSc1nc(-c2ccccc2)cc(=O)[nH]1)NO`, the figures for the IC50 in test [1] and in test [2] were 0.822 µM and 0.89 µM, respectively.

`O=C(CCCCCCSc1nc(O)cc(-c2ccccc2)n1)NO`: the Selectivity ratio in test [13] was greater than 3.

For `O=C(/C=C/c1ccc(CSc2nc(O)cc(-c3ccccc3)n2)cc1)NO`, the Activity is 8.8% in [15], 46% in test [9] and 42.5% in test [14]. Besides, the result in [3] (Homo sapiens) was inactive. Besides, the results for the IC50 in test [1], in test [2] and in test [7] were 0.023 µM, 0.112 µM and 0.034 µM, respectively. Moreover, the outcome in [11], in test [8] and in test [12] was Active. Besides, the inhibition in test [5] amounted to 94%; in test [6] it was 14%.

As to `O=C(CCCCSc1nc(CCc2ccccc2)cc(=O)[nH]1)NO`, the results for the IC50 in test [1] and in test [2] were 0.04 µM and 0.046 µM, respectively.

`O=C(CCCCCCCSc1nc(-c2ccccc2)cc(=O)[nH]1)NO`: the half-maximal inhibitory concentration (IC50) in test [1] worked out at 0.042 µM; in [2], 0.089 µM.

Consider `O=C(CCCCCCCSc1nc(CCc2ccccc2)cc(=O)[nH]1)NO`, for which the figures for the half-inhibitory concentration (IC50) in [1] and in [2] were 0.09 µM and 0.062 µM, respectively.

For the compound `O=C(CCCCCCC(=O)Nc1ccccc1)NO` [VORINOSTAT], the Activity in [3] was determined as 98%; in test [9], 32%; in test [14], 48%. The outcome in test [19] was Active.

As to `O=C(CCCCCSc1nc(C(c2ccccc2)c2ccccc2)cc(=O)[nH]1)NO`, the IC50 is 0.052 µM in test [1] and 0.058 µM in test [2].

As for `O=C(CCCCCCSc1nc(-c2ccccc2)cc(=O)[nH]1)NO`, the IC50 in test [1] amounted to 0.038 µM; in test [2], 0.048 µM.

Regarding `O=C(CCCCCSc1nc(-c2ccccc2)cc(=O)[nH]1)NO`, in [13], the Selectivity ratio is greater than 3. The compound also returned an IC50 in test [2] of 0.019 µM.
